Reference: ChEMBL document CHEMBL4725435, “Second Generation of Zafirlukast Derivatives with Improved Activity against the Oral Pathogen Porphyromonas gingivalis” (ACS Med Chem Lett, 2020)
Activity calls are given as the source filed them. No cut-off for these calls is given here.

What was measured:
Porphyromonas gingivalis [1] = experiment: Antibacterial activity against Porphyromonas gingivalis 381 assessed as bacterial growth inhibition at 1 uM treated for 24 hrs by WST1 assay relative to control; format: functional; conditions: read-out: GI
Method in brief: (§1)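 P. gingivalis 381 read by colorimetric WST-1 after 24 h. Derivatives were tested at 1, 10 and 100 μM. Tetracycline was run at 2.81 μM and ZAF at 25 and 50 μM as positive controls, with DMSO as negative control. Percent growth inhibition is versus medium-only cultures. Derivatives had 6 independent replicates per condition; controls had 36.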

Porphyromonas gingivalis [2] = experiment: Antibacterial activity against Porphyromonas gingivalis 381 assessed as bacterial growth inhibition at 100 uM treated for 24 hrs by WST1 assay relative to control; format: functional; conditions: read-out: GI; method in brief: as §1
Porphyromonas gingivalis [3] = experiment: Antibacterial activity against Porphyromonas gingivalis 381 assessed as bacterial growth inhibition at 10 uM treated for 24 hrs by WST1 assay relative to control; format: functional; conditions: read-out: GI; method in brief: as §1
Porphyromonas gingivalis [4] = experiment: Antibacterial activity against Porphyromonas gingivalis 381 assessed as bacterial growth inhibition at 1 to 100 uM treated for 24 hrs by WST1 assay relative to control; format: functional; method in brief: as §1
[5] = system: Aggregatibacter actinomycetemcomitans; experiment: Antibacterial activity against Aggregatibacter actinomycetemcomitans JP2 assessed as bacterial growth inhibition at 1 to 100 uM treated for 24 hrs by WST1 assay; format: functional, organism-based; conditions: dose microM 1-100, time 24.0 hrs
Method in brief: (§2)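 WST-1 colorimetric growth assay across oral bacterial species, 24 h exposure. DMSO as negative control. Positive controls were ZAF at 25 and 50 μM, or penicillin/streptomycin 1X (100 U/mL penicillin, 100 μg/mL streptomycin). Percent growth inhibition is relative to cultures in medium only, averaged from six independent replicates per condition.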

[6] = Cytotoxicity against hTERT-immortalized human OKF6 cells assessed as reduction in cell density at 10 uM incubated for 24 hrs by trypan blue dye based light inverted microscopic analysis; conditions: okf6, 24 h
Method in brief: (§3)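 OKF6 cells were imaged by microscopy after 24 h treatment, with derivatives at 10 μM, to judge cell morphology and density from whole-well images. Medium-only and DMSO wells served as negative controls. Staurosporine 8 μM and ZAF 25 μM served as positive controls.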

Veillonella parvula = experiment: Antibacterial activity against Veillonella parvula ATCC 10790 assessed as bacterial growth inhibition at 1 to 100 uM treated for 24 hrs by WST1 assay; format: functional, organism-based; conditions: dose microM 1-100, time 24.0 hrs; method in brief: as §2
Porphyromonas gingivalis [7] = experiment: Bactericidal activity against Porphyromonas gingivalis 381 assessed as growth inhibition at 100 uM treated for 24 hrs under anaerobic conditions followed by culturing in blood agar plate and measured after 5 days of incubation in an anaerobic chamber by CFU assay relative to control; format: functional; conditions: read-out: GI
Method in brief: (§4)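 P. gingivalis 381 was exposed in media for 24 h at 1, 10 or 100 μM, then grown on blood agar plates for 5 days under anaerobic conditions and counted as CFUs/mL. Percent inhibition = 100 × [CFUs/mL control − CFUs/mL experimental]/CFUs/mL control, versus medium-only bacteria. Six independent replicates per condition for test compounds, 12 for controls (tetracycline 2.81 μM, ZAF 25/50 μM, DMSO).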

Porphyromonas gingivalis [8] = experiment: Bactericidal activity against Porphyromonas gingivalis 381 assessed as growth inhibition at 10 uM treated for 24 hrs under anaerobic conditions followed by culturing in blood agar plate and measured after 5 days of incubation in an anaerobic chamber by CFU assay; format: functional, organism-based; method in brief: as §4
Porphyromonas gingivalis [9] = experiment: Bactericidal activity against Porphyromonas gingivalis 381 assessed as growth inhibition at 1 uM treated for 24 hrs under anaerobic conditions followed by culturing in blood agar plate and measured after 5 days of incubation in an anaerobic chamber by CFU assay relative to control; format: functional, organism-based; method in brief: as §4
[10] = Cytotoxicity against hTERT-immortalized human OKF6 cells assessed as small and rounded cell morphology at 10 uM incubated for 24 hrs by trypan blue dye based light inverted microscopic analysis; conditions: okf6, 24 h
Method in brief: (§5)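 Immortalized oral keratinocytes (OKF6/hTERT) were exposed for 24 h to test compounds at 10 μM. Controls were staurosporine at 8 μM or zafirlukast at 25 μM (positive) and medium only or DMSO (negative). Whole-well microscope images were then scored qualitatively for cell density and morphology (size, shape, spacing between cells).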

[11] = Cytotoxicity against hTERT-immortalized human OKF6 cells assessed as cell viability at 1 uM incubated for 24 hrs by Annexin V-FITC/propidium iodide staining based flow cytometric analysis relative to control; conditions: read-out: Activity
Method in brief: (§6)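 OKF6/hTERT oral keratinocytes were treated for 24 h, then apoptosis and necrosis were assessed by flow cytometry. DMSO served as negative control; staurosporine 8 μM and ZAF 25 μM served as positive controls. Data come from two independent experiments run in duplicate, with at least 10,000 events analysed per condition.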

[12] = Cytotoxicity against hTERT-immortalized human OKF6 cells assessed as cell viability at 10 uM incubated for 24 hrs by Annexin V-FITC/propidium iodide staining based flow cytometric analysis relative to control; conditions: read-out: Activity; method in brief: as §6
Porphyromonas gingivalis [13] = experiment: Antibacterial activity against Porphyromonas gingivalis 381 assessed as bacterial growth inhibition at 2.81 uM treated for 24 hrs by WST1 assay relative to control; format: functional; conditions: read-out: GI; method in brief: as §1
[14] = Cytotoxicity against hTERT-immortalized human OKF6 cells assessed as reduction in cell density at 8 uM incubated for 24 hrs by trypan blue dye based light inverted microscopic analysis; conditions: okf6, 24 h; method in brief: as §5
[15] = Cytotoxicity against hTERT-immortalized human OKF6 cells assessed as small and rounded cell morphology at 8 uM incubated for 24 hrs by trypan blue dye based light inverted microscopic analysis; conditions: okf6, 24 h; method in brief: as §5
[16] = Cytotoxicity against hTERT-immortalized human OKF6 cells assessed as large and flattened cell morphology at 10 uM incubated for 24 hrs by trypan blue dye based light inverted microscopic analysis; conditions: okf6, 24 h; method in brief: as §3
Porphyromonas gingivalis [17] = experiment: Antibacterial activity against Porphyromonas gingivalis 381 assessed as bacterial growth inhibition at 50 uM treated for 24 hrs by WST1 assay relative to control; format: functional; conditions: read-out: GI; method in brief: as §1
Porphyromonas gingivalis [18] = experiment: Antibacterial activity against Porphyromonas gingivalis 381 assessed as bacterial growth inhibition at 25 uM treated for 24 hrs by WST1 assay relative to control; format: functional; conditions: read-out: GI; method in brief: as §1
[19] = Cytotoxicity against hTERT-immortalized human OKF6 cells assessed as reduction in cell density at 25 uM incubated for 24 hrs by trypan blue dye based light inverted microscopic analysis; conditions: okf6, 24 h; method in brief: as §3
[20] = Cytotoxicity against hTERT-immortalized human OKF6 cells assessed as small and rounded cell morphology at 25 uM incubated for 24 hrs by trypan blue dye based light inverted microscopic analysis; conditions: okf6, 24 h; method in brief: as §3
[21] = dose microM 1-100, time 24.0 hrs

SMILES | inhibition of growth at 1 µM (Porphyromonas gingivalis [1]) [%] | inhibition of growth at 100 µM (Porphyromonas gingivalis [2]) [%] | inhibition of growth at 10 µM (Porphyromonas gingivalis [3]) [%] | growth inhibition (GI) [5] | Activity [6] | growth inhibition (GI) (Veillonella parvula) | inhibition of growth at 100 µM (Porphyromonas gingivalis [7]) [%] | Activity (Porphyromonas gingivalis [8]) | viability at 24 h, 1 µM [11] [%] | viability at 24 h, 10 µM [12] [%] | also measured
COc1ccc(Cc2cn(C)c3ccc([N+](=O)[O-])cc23)cc1C(=O)NS(=O)(=O)c1ccccc1F | 53 | 58 | 59 | – | – | – | – | – | – | – | –
COc1ccc(Cc2c[nH]c3ccccc23)cc1C(=O)NS(=O)(=O)c1ccc2ccccc2c1 | – | – | – | – | – | – | – | – | – | – | growth inhibition (GI) (Porphyromonas gingivalis [4]; [21]): inactive
COc1ccc(Cc2cn(C)c3ccc([N+](=O)[O-])cc23)cc1C(=O)NS(=O)(=O)c1ccc(F)cc1 | – | 58 | 59 | – | – | – | – | – | – | – | –
COc1ccc(Cc2cn(C)c3ccc([N+](=O)[O-])cc23)cc1C(=O)NS(=O)(=O)c1cccc(F)c1 | 53 | 58 | 59 | inactive | Toxic | inactive | 100 | Active | 76 | 49 | Activity (Porphyromonas gingivalis [9]): Active; Activity [10]: Toxic
COc1ccc(Cc2cn(C)c3ccc([N+](=O)[O-])cc23)cc1C(=O)NS(=O)(=O)c1cccc([N+](=O)[O-])c1 | 53 | 58 | 59 | – | – | – | – | – | – | – | –
CN(C)[C@@H]1C(O)=C(C(N)=O)C(=O)[C@@]2(O)C(O)=C3C(=O)c4c(O)cccc4[C@@](C)(O)[C@H]3C[C@@H]12 [TETRACYCLINE] | – | – | – | – | – | – | – | – | – | – | inhibition of growth at 2.81 µM (Porphyromonas gingivalis [13]): 51%
CN[C@@H]1C[C@H]2O[C@@](C)([C@@H]1OC)n1c3ccccc3c3c4c(c5c6ccccc6n2c5c31)C(=O)NC4 [STAUROSPORINE] | – | – | – | – | – | – | – | – | – | – | Activity [14]: Toxic; Activity [15]: Toxic
COc1ccc(Cc2cn(C)c3ccc([N+](=O)[O-])cc23)cc1C(=O)NS(=O)(=O)c1ccccc1 | 0 | – | – | – | – | – | – | – | – | – | –
COc1ccc(Cc2cn(C)c3ccccc23)cc1C(=O)NS(=O)(=O)c1ccccc1C | 16 | 74 | 56 | – | – | – | – | – | – | – | –
COc1ccc(Cc2cn(C)c3ccccc23)cc1C(=O)NS(=O)(=O)c1ccc([N+](=O)[O-])cc1 | – | – | – | – | – | – | – | – | – | – | growth inhibition (GI) (Porphyromonas gingivalis [4]; dose microM 1-100): 0%
COc1ccc(Cc2cn(C)c3ccc([N+](=O)[O-])cc23)cc1C(=O)NS(=O)(=O)c1ccc2ccccc2c1 | – | 58 | 57 | – | – | – | – | – | – | – | –
COc1ccc(Cc2cn(C)c3ccccc23)cc1C(=O)NS(=O)(=O)c1cccc([N+](=O)[O-])c1 | 18 | 58 | 50 | inactive | Non-Toxic | inactive | 100 | inactive | 76 | 49 | Activity [16]: Non-Toxic; growth inhibition (GI) (Porphyromonas gingivalis [4]; dose microM 1-100): 18%
COc1ccc(Cc2cn(C)c3ccc([N+](=O)[O-])cc23)cc1C(=O)NS(=O)(=O)c1ccc([N+](=O)[O-])cc1 | 53 | 58 | 59 | inactive | Toxic | inactive | 100 | Active | 76 | 49 | Activity (Porphyromonas gingivalis [9]): Active; Activity [10]: Toxic
COc1cc(C(=O)NS(=O)(=O)c2ccccc2C)ccc1Cc1cn(C)c2ccc(NC(=O)OC3CCCC3)cc12 [ZAFIRLUKAST] | – | – | – | – | – | – | – | – | – | – | inhibition of growth at 50 µM (Porphyromonas gingivalis [17]): 68%; inhibition of growth at 25 µM (Porphyromonas gingivalis [18]): 70%; Activity [19]: Toxic; Activity [20]: Toxic
COc1ccc(Cc2cn(C)c3ccccc23)cc1C(=O)NS(=O)(=O)c1ccccc1F | – | 55 | – | – | – | – | – | – | – | – | –
COc1ccc(Cc2c[nH]c3ccccc23)cc1C(=O)NS(=O)(=O)c1ccccc1F | – | – | – | – | – | – | – | – | – | – | growth inhibition (GI) (Porphyromonas gingivalis [4]; [21]): inactive
COc1ccc(Cc2cn(C)c3ccccc23)cc1C(=O)NS(=O)(=O)c1cccc(F)c1 | 14 | 73 | 57 | inactive | Non-Toxic | inactive | 100 | inactive | 76 | 49 | Activity [16]: Non-Toxic
COc1ccc(Cc2c[nH]c3ccccc23)cc1C(=O)NS(=O)(=O)c1ccc(F)cc1 | – | – | – | – | – | – | – | – | – | – | growth inhibition (GI) (Porphyromonas gingivalis [4]; [21]): inactive
COc1ccc(Cc2cn(C)c3ccccc23)cc1C(=O)NS(=O)(=O)c1ccc(F)cc1 | – | 58 | 59 | inactive | Non-Toxic | inactive | 100 | inactive | 76 | 49 | Activity [16]: Non-Toxic
COc1ccc(Cc2cn(C)c3ccccc23)cc1C(=O)NS(=O)(=O)c1ccc2ccccc2c1 | – | 58 | – | inactive | Toxic | inactive | 100 | inactive | 76 | 49 | Activity [16]: Non-Toxic
